# Data reported in the RNAGym collection of RNA variant scans (doi:10.1126/science.aae0568).
# Fewer inactive variants are shown than the library holds.
# B1: tRNA (parent)
# chain: GUUCCGUUGGCGUAAUGGUAACGCGUCUCCCUCCUAAGGAGAAGACUGCGGGUUCGAGUCCCGUACGGAACG
# Variants of: B1
# Test: yeast fitness relative to wild type (ratio to wild type); higher = fitter; tRNA-Arg(CCU), competitive growth, 37 C, YPD
# Outline: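 Variants of the tRNA-Arg(CCU) gene were chemically synthesised with a 3% per-site mutation rate across 69 sites and placed at the native genomic locus in Saccharomyces cerevisiae. Six parallel replicates of the pooled strains were competed in YPD at 37°C for 24 hours, and gene amplicons from the start and end populations were read by 100-nucleotide paired-end sequencing. Darwinian fitness relative to wild type was derived from changes in genotype frequencies. Genotypes required ≥ 100 starting reads, and estimates < 0.5 were set to 0.5.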
row,Variant,yeast fitness
1,A45C C62G,0.718
2,A45C C62G A65C,0.554
3,A45C C66A,0.665
4,A45C C66U,0.786
5,A45C G48A C55A,0.544
6,A45C G48A C62U,0.606
7,A45C G48C,0.833
8,A45C G50A,0.969
9,A45C G50A A65C,0.634
10,A45C G50A C60G A65G,≤ 0.5
11,A45C G50A C62U A69U,0.561
12,A45C G50A G63C,0.578
13,A45C G50C G51C C55U G67C,≤ 0.5
14,A45C G51A,0.919
15,A45C G51C A57G,≤ 0.5
16,A45C G51C U54C A57G,≤ 0.5
17,A45C G52A,0.731
18,A45C G56A C62U,0.711
19,A45C G56C U64C,0.555
20,A45C G58C A69C,0.651
21,A45C G58U,0.675
22,A45C G63C,0.589
23,A45C G63C C66U,≤ 0.5
24,A45C G63C U64C,≤ 0.5

row,Variant,yeast fitness
1,A45C G68A,0.838
2,A45C G68U,0.739
3,A45C U47A,0.934
4,A45C U47A U53C,≤ 0.5
5,A45C U47C,0.951
6,A45C U47C A57C G68C,≤ 0.5
7,A45C U47G A57G,0.605
8,A45C U53C C66U,≤ 0.5
9,A45C U54C,0.69
10,A45C U54C C66U,0.606
11,A45C U59C,0.874
12,A45C U64C,0.941
13,A45G,0.991
14,A45G A57G,0.943
15,A45G A57G G63A,≤ 0.5
16,A45G A65C,0.868
17,A45G A65U,0.911
18,A45G C46A,0.916
19,A45G C46A A69U,0.768
20,A45G C46U,0.991
21,A45G C46U G50C,≤ 0.5
22,A45G C49G,0.712
23,A45G C49G A65C,≤ 0.5
24,A45G C49U,0.941

row,Variant,yeast fitness
1,A45G C55G,0.562
2,A45G C55U,0.704
3,A45G C60A,0.632
4,A45G C60A C62A,0.57
5,A45G C61A,0.635
6,A45G C61A A70G,0.55
7,A45G C62U,0.968
8,A45G C62U C66A,≤ 0.5
9,A45G C66U,0.952
10,A45G C66U A69C,0.598
11,A45G G48A,1.1
12,A45G G50C,0.637
13,A45G G56A U59A,≤ 0.5
14,A45G G56C,0.604
15,A45G G58A A69U,0.738
16,A45G G58A G63A,0.727
17,A45G G58C,0.958
18,A45G G58C G67U G68C,≤ 0.5
19,A45G G63A,0.747
20,A45G G63A G68A,0.536
21,A45G G63U,0.732
22,A45G G68A,0.973
23,A45G U47A,0.91
24,A45G U53G,0.586

row,Variant,yeast fitness
1,A45G U54G,0.563
2,A45U,0.99
3,A45U A57C,0.617
4,A45U A57G G67A,0.598
5,A45U A65G,0.947
6,A45U A65G G67U A69G,≤ 0.5
7,A45U A65U,0.959
8,A45U A70G,1.09
9,A45U A70U,0.925
10,A45U C46A C60G,0.521
11,A45U C46G,0.739
12,A45U C46G A70U,≤ 0.5
13,A45U C46G C60A,0.557
14,A45U C46G G52A,0.578
15,A45U C46U A57U,0.539
16,A45U C46U U47C U64C,0.988
17,A45U C49A G52C G56A,≤ 0.5
18,A45U C49G A65U,0.599
19,A45U C49G A70C,0.65
20,A45U C49G C55G G67C,0.532
21,A45U C49U,1.07
22,A45U C49U A65U,0.755
23,A45U C49U C61G,0.582
24,A45U C55U,0.743

row,Variant,yeast fitness
1,A45U C55U A69G,≤ 0.5
2,A45U C55U A70C,0.589
3,A45U C60G C66A,≤ 0.5
4,A45U C60U,0.737
5,A45U C61G,0.569
6,A45U C61G A65C,≤ 0.5
7,A45U C62A,0.655
8,A45U C62G C66G,≤ 0.5
9,A45U C66U G68A,0.665
10,A45U G48A,0.824
11,A45U G48A C55A,0.543
12,A45U G48A C55A A65C,≤ 0.5
13,A45U G48A G56A,0.975
14,A45U G50A G68C A69U,≤ 0.5
15,A45U G50C,0.728
16,A45U G51A,0.919
17,A45U G51C,0.538
18,A45U G56C A57G G68U,≤ 0.5
19,A45U G58A,0.907
20,A45U G63A,0.843
21,A45U G63C A65G,0.647
22,A45U G63C A65U,0.727
23,A45U G67C,0.738
24,A45U G67U A69G,0.536

row,Variant,yeast fitness
1,A45U U53A,0.723
2,A45U U53G,≤ 0.5
3,A45U U54A,0.702
4,A45U U54A C55G,≤ 0.5
5,A45U U54C C66G G67C,≤ 0.5
6,A45U U64G,0.721
7,C46A,0.999
8,C46A A57C,0.57
9,C46A A57G,0.964
10,C46A A57G C61U,0.704
11,C46A A57U,0.792
12,C46A A57U G68C,0.543
13,C46A A69C,0.839
14,C46A A69G,0.932
15,C46A A69U,1.1
16,C46A A70C,1.02
17,C46A C49A,0.601
18,C46A C49U G63C,0.694
19,C46A C55A,0.562
20,C46A C55A G63A,0.575
21,C46A C55G C66U A69C,≤ 0.5
22,C46A C55G G67U,0.699
23,C46A C55U,0.758
24,C46A C60G,0.684

row,Variant,yeast fitness
1,C46A C60G C62U A69C,≤ 0.5
2,C46A C61A,0.758
3,C46A C61G,0.637
4,C46A C61G A69C,0.501
5,C46A C61G A69G,0.551
6,C46A C61G A70U,0.525
7,C46A C61U A70C,0.861
8,C46A C62A,0.805
9,C46A C66A,0.688
10,C46A C66U,0.985
11,C46A G50A C60G G63C,≤ 0.5
12,C46A G52A G58C,0.742
13,C46A G52A G63C,0.555
14,C46A G52C G63A A65U,≤ 0.5
15,C46A G56A,1.01
16,C46A G56A A70G,1.01
17,C46A G56C,0.642
18,C46A G56U A57G,0.665
19,C46A G58C C66U,0.998
20,C46A G58C U59C,0.545
21,C46A G58U,0.907
22,C46A G58U G68A,0.932
23,C46A G63A,0.949
